Screening data (PubChem)
STAT3 blocker – STAT3 signaling inhibition; U3A cells, IL-6 STAT3-luciferase reporter, luminescence; host cell line lacks STAT1; inhibition, % at 5.5 µM; 190,000 compounds, 0.89% hits;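 active = inhibition above the mean inhibition across all screened compounds plus 3 SD, cut at about 44% in these data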;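 also: 0% = DMSO only wells and 100% = 100 µM nifuroxazide control wells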
NF-kB neuron act – NF-kB expression increase, human neuronal cells; NF-kB reporter expression; stronger effect = higher value; fold change at 12.5 µM; 190,000 compounds, 1.6% hits; AID 1239; in the data active = fold change above about 3.3
APP 5'UTR act – activates APP 5'UTR luciferase reporter. SH-SY5Y APP 5'UTR luciferase reporter, luminescence; zero percent = DMSO vehicle wells. activation, % at 2 µM. 190,000 compounds, 1% hits. AID 1276;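 active = activation above a set limit, based on mean plus 3 SD of controls, cut at about 140% in these data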
STAT1 act-1 – increases IFN-gamma driven STAT1 reporter signal | NIH 3T3 STAT1-luciferase reporter, luminescence; 100% = IFN-gamma alone, no compound | activation (% of control), % at 5.5 µM | 200,000 compounds, 2.6% hits;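 active = activation above the screen-wide mean activation plus 3 SD, cut at about 130% in these data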;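 also: raw ratio to IFN-gamma control signal so 100% means no change and 0% no light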
STAT1 blocker – STAT1 signaling inhibition | NIH 3T3 STAT1-luciferase reporter, IFN-gamma, luminescence | inhibition, % at 5.5 µM | 200,000 compounds, 0.35% hits;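 active = inhibition above a set limit, the mean inhibition across all tested compounds plus 3 SD, cut at about 34% in these data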;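 also: 0% = IFN-gamma with DMSO and 100% = IFN-gamma with 300 µM nifuroxazide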
STAT3 act-1 – STAT3 signaling activation | U3A cells, IL-6 STAT3-luciferase reporter, luminescence; 100% = signal with IL-6 EC80 alone | activation (% of control), % at 5.6 µM | 190,000 compounds, 0.91% hits;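 active = activation above the screen-wide mean of compound activation plus 3 SD, cut at about 130% in these data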;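 also: 0% = background luminescence of wells with medium and substrate only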
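Test system: human U3A cells carrying STAT3-luciferase construct; control set: IL-6-only wells as 100% reference; timing: compound pre-incubation 1 h before IL-6, then 6 h stimulation at 37 °C; also added: IL-6 stimulus at 33 ng/mL final; evaluation: % activation versus median of IL-6-stimulated wells; detection: reporter luminescence signal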
STAT3 act-2 – confirmation of STAT3 signaling activators. shares compounds with STAT3 act-1. U3A STAT3-luciferase reporter, IL-6 potentiation, luminescence; U3A cells lack STAT1; 100 means same as IL-6 alone. potentiation (% of control), % at 5.7 µM. 1,200 compounds, 64% hits;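 active = percent activation of the STAT3 luciferase reporter above a set limit taken from the earlier primary screen, cut at about 130% in these data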;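 also: 0% = background signal of medium plus substrate and 100% = median of IL-6 with DMSO wells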
NFkB act 2 – counter-screen for STAT3 activators: NF-kappaB activation. shares compounds with STAT3 act-1. human cells, NF-kappaB reporter activation. activation (% of control), % at 5.7 µM. 1,200 compounds, 11% hits; in the data active = activation above about 120%;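 also: reporter induced by TNF-alpha stimulation; 100% = median of stimulated DMSO wells and 0% = no signal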
STAT1 act-2 – counter-screen for STAT3 activators: STAT1 activation; shares compounds with STAT3 act-1; NIH 3T3 STAT1-luciferase reporter, IFN-gamma, luminescence; activation (% of control), % at 5.7 µM; 1,200 compounds, 13% hits; AID 1318;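 active = activation above the solvent-only control well mean plus 3 SD, set per screening run, cut at about 120% in these data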;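 also: 100% = IFN-gamma with DMSO median signal so 100% means no change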
An asterisk follows results filed as active; / = no result shown. Most compounds without a hit are left out; they make up all but 4.9% or so of the library.

SMILES	STAT3 blocker	NF-kB neuron act	APP 5'UTR act	STAT1 act-1	STAT1 blocker	STAT3 act-1	STAT3 act-2	NFkB act 2	STAT1 act-2
Oc1c(-c2cc(-c3ccco3)[nH]n2)ccc2ccccc12	-76	8.7*	133	117	-18	164*	166*	154*	116
CCn1c(COc2ccc(C)cc2)nnc1SCC(=O)NNC(=O)c1ccc(OC)cc1	3	0.97	3	95	6	97	/	/	/
COc1ccc(N=c2oc3ccc(OC)cc3cc2-c2nc3ccccc3[nH]2)cc1	-46	2.6	4	127	-29	143*	125	116	119
COc1ccccc1C(=O)Nc1cc(Cl)ccc1O	-52	1.4	-10	93	8	151*	162*	109	114
CC(=O)N(C)c1ccc(NC(=S)Nc2ccccc2)cc1	3	0.94	17	94	5	106	/	/	/
O=C(NCCCN1CCOCC1)c1ccc(-n2nc(C(F)(F)F)cc2-c2cccs2)cc1	24	0.74	-15	91	9	80	/	/	/
Cc1ccc(-n2[nH]c(C)c(/C=C3/C=Nc4ccccc43)c2=O)cc1C	-54	1.3	-11	99	1	149*	138*	109	111
Fc1ccc(-n2cc(CNCCc3cccnc3)c(-c3ccccc3Cl)n2)cc1	0	0.87	27	94	4	103	/	/	/
O=c1cc(O)c2ccccc2n1Cc1ccccc1F	-35	1.3	11	96	4	138*	98	107	104
O=C(N/N=C/c1ccc(OCC(=O)N2CCCCC2)cc1)c1ccccc1O	-39	1.2	3	91	10	141*	146*	104	114
Clc1ccc(/C=N/Nc2nnc(Cl)c3ccccc23)cc1	-51	2	6	117	-20	146*	160*	127*	164*
COc1ccc(C(=O)N2CCC(C(=O)Nc3ccc4c(c3)OCO4)CC2)cc1	-2	1.1	-4	102	-3	100	/	/	/
CCOC(=O)c1ccc(NC(=O)CN(C)S(=O)(=O)c2ccc(Br)s2)cc1	25	1	-1	97	3	84	/	/	/
COCCNC(=O)C(=O)NNC(=O)c1ccccc1OC	-46	1.2	8	99	-1	142*	137*	109	103
COc1cc2c(cc1OC)-c1cc(N3CCCc4ccccc43)nc(=O)n1CC2	-52	0.63	-12	97	3	149*	133*	103	96
CCC(=O)Oc1ccc2oc(=O)cc(C)c2c1	-8	1.3	-5	100	0	110	/	/	/
O=C(c1ccco1)c1coc2c1cc(O)c1ccccc12	-65	1.3	60	100	-2	161*	164*	104	101
CC(=O)N(c1nc(CCl)cs1)c1cccc(C)c1C	-1	1.1	5	106	-8	105	/	/	/
O=C(COC(=O)c1ccc(Cl)c(S(=O)(=O)NCc2ccccc2)c1)NCC1CCCO1 (centres undefined)	4	1	6	96	3	104	/	/	/
N/C(=N\OC(=O)c1cccc2ccccc12)c1cccc([N+](=O)[O-])c1	24	1.4	18	106	-7	89	/	/	/
O=S(=O)(c1ccc(Br)cc1)N1CCN(c2ccc3nnc(-c4ccccc4)n3n2)CC1	-69	0.67	5	100	-1	167*	144*	109	101
